The values below come from ChEMBL document CHEMBL1157639, “Identification of inhibitors of drug-resistant Candida albicans strains from a library of bicyclic peptidomimetic compounds” (2010).

Assay [1] concerns the target Secreted aspartic protease 2 (Candida albicans) (UniProt P0CS83). Briefly: Inhibition of Candida albicans SAP2 at 10 uM by spectrophotometry relative to pepstatin A. Summed up:
(§1)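 Sample was mixed with 1% (w/v) BSA substrate in 50 mM sodium citrate, pH 3.2, plus SAP2 protease (1 μg/mL stock solution) and incubated 30 min at 37 °C. The reaction was stopped with 10% TCA, kept 30 min on ice, and centrifuged; supernatant A280 was read. Percent inhibition was taken from ΔOD, with control proteinase minus proteinase plus pepstatin A set as 100%.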

For assay [2] the target is unchanged. Briefly: Inhibition of Candida albicans SAP2 at 10 uM by spectrophotometry. Summed up: as §1

Chain of Secreted aspartic protease 2 (Candida albicans) (P0CS83 57-398 limits assumed): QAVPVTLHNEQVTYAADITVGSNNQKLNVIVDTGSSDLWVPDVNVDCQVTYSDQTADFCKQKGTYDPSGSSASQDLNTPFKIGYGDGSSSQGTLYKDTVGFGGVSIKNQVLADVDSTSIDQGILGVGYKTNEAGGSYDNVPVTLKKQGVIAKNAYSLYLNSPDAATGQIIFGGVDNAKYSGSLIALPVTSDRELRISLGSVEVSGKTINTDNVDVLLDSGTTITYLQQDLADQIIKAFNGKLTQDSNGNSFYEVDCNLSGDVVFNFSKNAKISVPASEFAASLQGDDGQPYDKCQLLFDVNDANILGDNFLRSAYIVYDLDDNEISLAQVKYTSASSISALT

For the compound `O=C(NC1CCCCC1)[C@@H]1O[C@@]2(c3ccccc3)CN(C(c3ccccc3)c3ccccc3)C(=O)[C@@H]1O2`, the inhibition in assay [1] and in assay [2] was 0% throughout.

As for `CCCCNC(=O)[C@@H]1O[C@H]2CN(Cc3ccccc3)C(=O)[C@@H]1O2`, the inhibition in assay [1] came out at 18%; in assay [2], 4%.

For the compound `O=C([C@@H]1O[C@@]2(c3ccccc3)CN(C(c3ccccc3)c3ccccc3)C[C@@H]1O2)N1CCCCC1`, the inhibition in assay [1] was 23%; in assay [2], 6%.

As for `CCOC(=O)N1CCN(C(=O)[C@@H]2O[C@@H]3O[C@H]2C(=O)N(Cc2ccccc2)[C@H]3Cc2ccccc2)CC1`, the inhibition was found to be 87% in assay [1] and 17% in assay [2].

For `CC(C)CCNC(=O)[C@@H]1O[C@H]2CN(Cc3ccccc3)C[C@@H]1O2`, the inhibition in assay [1] amounted to 13%; in assay [2], 3%.

As to `O=C([C@@H]1O[C@H]2CN(Cc3ccccc3)C[C@@H]1O2)N1CCSCC1`, the figures for the inhibition in assay [1] and in assay [2] were 6% and 2%, respectively.

On to `C#CCNC(=O)[C@@H]1O[C@@]2(c3ccccc3)CN(C(c3ccccc3)c3ccccc3)C[C@@H]1O2`, for which the inhibition is 12% in assay [1] and 3% in assay [2].

As for `C#CCNC(=O)[C@@H]1O[C@H]2CN(Cc3ccccc3)C[C@@H]1O2`, the inhibition in assay [1] stood at 13%; in assay [2] it was 3%.

For `CC(NC(=O)[C@@H]1O[C@H]2CN(Cc3ccccc3)C(=O)[C@@H]1O2)c1ccccc1` (some centres not stated), the inhibition in assay [1] was determined as 87%; in assay [2], 22%.

As to `O=C(NCC(F)(F)F)[C@@H]1O[C@H]2CN(Cc3ccccc3)C(=O)[C@@H]1O2`, the results for the inhibition in assay [1] and in assay [2] were 87% and 22%, respectively.

Turning to `O=C([C@@H]1O[C@@H]2O[C@H]1C(=O)N(Cc1ccccc1)[C@H]2Cc1ccccc1)N1CCSCC1`, the inhibition in assay [1] turned out to be 40%; in assay [2] it was 13%.

As to `CC(C)CCNC(=O)[C@@H]1O[C@@H]2O[C@H]1C(=O)N(Cc1ccccc1)[C@H]2Cc1ccccc1`, the inhibition is 87% in assay [1] and 29% in assay [2].

Regarding `COC(=O)[C@H](CC(C)C)N1C[C@@]2(C)O[C@H](C(=O)N3CCN(Cc4ccccc4)CC3)[C@H](O2)C1=O`, the inhibition in assay [1] stood at 57%; in assay [2], 28%.

Consider `O=C([C@@H]1O[C@@]2(c3ccccc3)CN(C(c3ccccc3)c3ccccc3)C(=O)[C@@H]1O2)N1CCOCC1`, for which the inhibition in assay [1] came out at 19%; in assay [2] it was 5%.

As to `CC(C)C[C@@H](CO)NC(=O)[C@@H]1O[C@@H]2O[C@H]1C(=O)N(Cc1ccccc1)[C@H]2Cc1ccccc1`, the inhibition in assay [1] is 87%; in assay [2] it was 17%.

Regarding `O=C(NC1CC1)[C@@H]1O[C@@H]2O[C@H]1C(=O)N(Cc1ccccc1)[C@H]2Cc1ccccc1`, the inhibition in assay [1] is 87%; in assay [2], 29%.

As to `O=C([C@@H]1O[C@H]2CN(Cc3ccccc3)C[C@@H]1O2)N1CCCCC1`, the inhibition is 6% in assay [1] and 2% in assay [2].

Take `CCCNC(=O)[C@@H]1O[C@H]2CN(Cc3ccccc3)C[C@@H]1O2`: the results for the inhibition in assay [1] and in assay [2] were 13% and 3%, respectively.

`CCOC(=O)N1CCN(C(=O)[C@@H]2O[C@@]3(c4ccccc4)CN(C(c4ccccc4)c4ccccc4)C(=O)[C@@H]2O3)CC1`: the results for the inhibition in assay [1] and in assay [2] were 19% and 5%, respectively.

Regarding `CCCNC(=O)[C@@H]1O[C@@H]2O[C@H]1C(=O)N(Cc1ccccc1)[C@H]2Cc1ccccc1`, the inhibition is 73% in assay [1] and 36% in assay [2].

Regarding `CN(CCN)C(=O)[C@@H]1O[C@@]2(c3ccccc3)CN(C(c3ccccc3)c3ccccc3)C[C@@H]1O2`, the inhibition was 23% in assay [1] and 6% in assay [2].

Take `CN(CCN)C(=O)[C@@H]1O[C@H]2CN(Cc3ccccc3)C[C@@H]1O2`: the values for the inhibition in assay [1] and in assay [2] were 6% and 2%, respectively.

In the case of `NC(=O)C1O[C@H]2CN(Cc3ccccc3)C(=O)[C@@H]1O2` (single isomer, unassigned), the inhibition stood at 18% in assay [1] and 4% in assay [2].

On to `CCCCCNC(=O)[C@@H]1O[C@@]2(c3ccccc3)CN(C(c3ccccc3)c3ccccc3)C(=O)[C@@H]1O2`, for which the inhibition in assay [1] and in assay [2] was 0% each time.

For `CNC(=O)[C@@H]1O[C@H]2CN(Cc3ccccc3)C(=O)[C@@H]1O2`, the inhibition in assay [1] came to 18%; in assay [2] it was 4%.

For `CC(C)CNC(=O)[C@@H]1O[C@H]2CN(Cc3ccccc3)C(=O)[C@@H]1O2`, the figures for the inhibition in assay [1] and in assay [2] were 18% and 4%, respectively.

Regarding `O=C([C@@H]1O[C@@H]2O[C@H]1C(=O)N(Cc1ccccc1)[C@H]2Cc1ccccc1)N1CCOCC1`, the inhibition was 40% in assay [1] and 13% in assay [2].

On to `CCOC(=O)C1CCN(C(=O)[C@@H]2O[C@@]3(c4ccccc4)CN(C(c4ccccc4)c4ccccc4)C[C@@H]2O3)CC1`, for which the results for the inhibition in assay [1] and in assay [2] were 23% and 6%, respectively.

Take `CN(CCN)C(=O)[C@@H]1O[C@@H]2O[C@H]1C(=O)N(Cc1ccccc1)[C@H]2Cc1ccccc1`: the values for the inhibition in assay [1] and in assay [2] were 87% and 17%, respectively.

With `CCCCCCNC(=O)[C@@H]1O[C@@H]2O[C@H]1C(=O)N(Cc1ccccc1)[C@H]2Cc1ccccc1`, the inhibition in assay [1] was determined as 42%; in assay [2], 8%.

For `O=C(NCC(F)(F)F)[C@@H]1O[C@@H]2O[C@H]1C(=O)N(Cc1ccccc1)[C@H]2Cc1ccccc1`, the results for the inhibition in assay [1] and in assay [2] were 42% and 8%, respectively.

Turning to `CC(NC(=O)[C@@H]1O[C@@]2(c3ccccc3)CN(C(c3ccccc3)c3ccccc3)C(=O)[C@@H]1O2)c1ccccc1` (some centres not stated), the inhibition in assay [1] and in assay [2] was 0% throughout.

Take `O=C(NCc1ccccc1)[C@@H]1O[C@H]2CN(Cc3ccccc3)C(=O)[C@@H]1O2`: the values for the inhibition in assay [1] and in assay [2] were 18% and 4%, respectively.

For the compound `CNC(=O)[C@@H]1O[C@@H]2O[C@H]1C(=O)N(Cc1ccccc1)[C@H]2Cc1ccccc1`, the inhibition in assay [1] was 87%; in assay [2] it was 29%.

As to `CCOC(=O)C1CCN(C(=O)[C@@H]2O[C@@H]3O[C@H]2C(=O)N(Cc2ccccc2)[C@H]3Cc2ccccc2)CC1`, the inhibition in assay [1] amounted to 87%; in assay [2], 17%.

As for `O=C([C@@H]1O[C@@]2(c3ccccc3)CN(C(c3ccccc3)c3ccccc3)C[C@@H]1O2)N1CCSCC1`, the figures for the inhibition in assay [1] and in assay [2] were 23% and 6%, respectively.

`O=C([C@@H]1O[C@@H]2O[C@H]1C(=O)N(Cc1ccccc1)[C@H]2Cc1ccccc1)N1CCN(CCO)CC1`: the figures for the inhibition in assay [1] and in assay [2] were 40% and 13%, respectively.

For `O=C(NC1CCCCC1)[C@@H]1O[C@@H]2O[C@H]1C(=O)N(Cc1ccccc1)[C@H]2Cc1ccccc1`, the inhibition was 73% in assay [1] and 36% in assay [2].

For the compound `CCOC(=O)C1CCN(C(=O)[C@@H]2O[C@@]3(c4ccccc4)CN(C(c4ccccc4)c4ccccc4)C(=O)[C@@H]2O3)CC1`, the inhibition in assay [1] amounted to 19%; in assay [2] it was 5%.

As to `O=C([C@@H]1O[C@@]2(c3ccccc3)CN(C(c3ccccc3)c3ccccc3)C(=O)[C@@H]1O2)N1CCN(CCO)CC1`, the inhibition in assay [1] is 19%; in assay [2], 5%.

As for `C#CCNC(=O)[C@@H]1O[C@@H]2O[C@H]1C(=O)N(Cc1ccccc1)[C@H]2Cc1ccccc1`, the inhibition in assay [1] amounted to 42%; in assay [2] it was 8%.

In general, inhibition refers to the relative decrease from the control value, in per cent. Low values mean a response near the control, high ones a response far below the control.
